Key:
[1] = biological target: T1, Retinoic acid receptor alpha (Homo sapiens, UniProt P10276); assay: Binding affinity for Retinoic Acid Receptor alpha (RAR alpha).
T1 sequence (P10276 whole entry): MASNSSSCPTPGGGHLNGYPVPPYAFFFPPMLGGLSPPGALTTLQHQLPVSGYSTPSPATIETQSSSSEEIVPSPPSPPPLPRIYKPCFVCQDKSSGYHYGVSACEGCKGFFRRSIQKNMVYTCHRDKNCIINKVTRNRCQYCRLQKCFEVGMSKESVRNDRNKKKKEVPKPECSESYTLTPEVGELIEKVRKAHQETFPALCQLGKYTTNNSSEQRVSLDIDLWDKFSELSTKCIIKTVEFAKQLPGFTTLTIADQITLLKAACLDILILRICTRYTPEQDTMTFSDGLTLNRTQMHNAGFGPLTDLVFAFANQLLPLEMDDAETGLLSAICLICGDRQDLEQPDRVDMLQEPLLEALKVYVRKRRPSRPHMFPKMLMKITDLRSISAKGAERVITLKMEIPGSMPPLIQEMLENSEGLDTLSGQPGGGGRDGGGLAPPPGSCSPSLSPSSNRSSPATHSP
In short: (§1)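 Competitive binding to individual RAR isoforms with [3H]ATRA as radioligand. IC50 for each receptor divided by the ATRA IC50 and reported as relative IC50 (mean ± SEM). nd means relative IC50 > 1000.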

[2] = biological target: T2, Retinoic acid receptor alpha (Homo sapiens) (UniProt P10276); details: HL-60
T2 sequence (whole entry): T1 sequence (P10276 whole entry)

[3] = biological target: T2, Retinoic acid receptor alpha (Homo sapiens); assay: Transcriptional activation of Retinoic Acid Receptor alpha (RAR alpha); format: functional
In short: (§2)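 Receptor and reporter vectors were lipofected into COS-1 cells. After 4 h the medium was changed to DMEM/10% FBS for 20 h. Cells were reseeded at 3 × 10⁴/well and compounds added 6 h later, in log dilutions from 3.0 × 10^-6 to 1.0 × 10^-10 M in duplicate. Supernatant PLAP activity was read after 48 h. EC30 (30% of maximal response) was normalized to ATRA.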

[4] = biological target: T3, Retinoic acid receptor beta (Homo sapiens) (UniProt P10826); assay: Transcriptional activation of Retinoic Acid Receptor beta (RAR beta); format: functional; in short: as §2
T3 sequence (whole entry): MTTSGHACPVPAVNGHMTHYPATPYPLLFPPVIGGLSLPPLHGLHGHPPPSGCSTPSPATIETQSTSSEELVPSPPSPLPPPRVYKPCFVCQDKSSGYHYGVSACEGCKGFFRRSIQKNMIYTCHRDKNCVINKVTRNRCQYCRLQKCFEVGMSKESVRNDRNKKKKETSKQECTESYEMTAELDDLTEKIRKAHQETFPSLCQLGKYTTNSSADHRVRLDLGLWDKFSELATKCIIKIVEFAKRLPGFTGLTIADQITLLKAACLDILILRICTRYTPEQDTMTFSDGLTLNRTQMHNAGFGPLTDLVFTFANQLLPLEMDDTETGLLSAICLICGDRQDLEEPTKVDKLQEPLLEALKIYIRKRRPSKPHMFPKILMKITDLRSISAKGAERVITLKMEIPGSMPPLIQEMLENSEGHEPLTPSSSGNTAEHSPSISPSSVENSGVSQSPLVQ

[5] = biological target: T4, Retinoic acid receptor beta (Homo sapiens, UniProt P10826); assay: Binding affinity for Retinoic Acid Receptor beta (RAR beta)
T4 sequence (P10826 whole entry): T3 sequence (whole entry)
In short: (§3)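 Competitive binding to each RAR isoform using [³H]ATRA as radioligand. IC50 for each receptor was divided by the ATRA IC50 on the same receptor to give relative IC50 (mean ± SEM). Values were labelled not detectable when relative IC50 > 1000.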

[6] = biological target: T5, Retinoic acid receptor gamma (Homo sapiens) (UniProt P13631); assay: (§4) Transcriptional activation of Retinoic Acid Receptor gamma (RAR gamma); format: functional; in short: as §2
T5 sequence (whole entry): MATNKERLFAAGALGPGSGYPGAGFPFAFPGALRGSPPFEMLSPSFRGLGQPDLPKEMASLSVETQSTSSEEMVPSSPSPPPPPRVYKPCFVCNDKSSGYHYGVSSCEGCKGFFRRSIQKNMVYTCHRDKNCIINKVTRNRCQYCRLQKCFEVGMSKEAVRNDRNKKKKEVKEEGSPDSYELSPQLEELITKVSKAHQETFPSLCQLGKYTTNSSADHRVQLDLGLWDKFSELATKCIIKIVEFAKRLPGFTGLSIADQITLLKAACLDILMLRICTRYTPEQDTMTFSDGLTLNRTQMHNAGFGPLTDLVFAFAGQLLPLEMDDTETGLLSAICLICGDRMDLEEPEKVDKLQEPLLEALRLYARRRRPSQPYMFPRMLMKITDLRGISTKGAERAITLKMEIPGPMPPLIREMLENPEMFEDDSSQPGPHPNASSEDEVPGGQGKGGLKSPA

[7] = biological target: T2, Retinoic acid receptor alpha (Homo sapiens); details: COS-1
[8] = biological target: T5, Retinoic acid receptor gamma (Homo sapiens); assay: Transcriptional activation in COS-1 cells expressing Retinoic Acid Receptor gamma (RAR gamma); format: functional, cell-based
In short: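 Receptor and reporter vectors were lipofected into COS-1 cells for 4 h, then cultured 20 h in DMEM/10% FBS. Cells were reseeded at 3 × 10⁴ per well. After 6 h, compound was added in log dilutions from 1.0 × 10^-10 to 3.0 × 10^-6 M in duplicate. Supernatant PLAP activity was read after 48 h. EC30 was normalised to ATRA EC30 (mean ± SEM).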

[9] = biological target: T3, Retinoic acid receptor beta (Homo sapiens); assay: Transcriptional activation in COS-1 cells expressing Retinoic Acid Receptor beta (RAR beta); format: functional, cell-based; in short: as §2
[10] = biological target: T6, Retinoic acid receptor gamma (Homo sapiens, UniProt P13631); assay: Binding affinity for Retinoic acid receptor gamma; in short: as §3
T6 sequence (P13631 whole entry): T5 sequence (whole entry)

[11] = biological target: T1, Retinoic acid receptor alpha; assay: (§5) Binding affinity for Retinoic Acid Receptor alpha (RAR alpha)
[12] = biological target: T1, Retinoic acid receptor alpha; assay: as §5; in short: as §1; remark: listed apart in the source
[13] = biological target: T2, Retinoic acid receptor alpha (Homo sapiens); assay: Transcriptional activation in COS-1 cells expressing Retinoic Acid Receptor alpha (RAR alpha); format: functional, cell-based; in short: as §2
[14] = biological target: T6, Retinoic acid receptor gamma; assay: Binding affinity for Retinoic Acid Receptor gamma (RAR gamma); in short: as §1
[15] = biological target: T5, Retinoic acid receptor gamma (Homo sapiens); assay: as §4; in short: as §2
[16] = biological target: T2, Retinoic acid receptor alpha (Homo sapiens); assay: Induction of HL-60 cell differentiation at Retinoic Acid Receptor alpha (RAR alpha); format: functional, cell-based
In short: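 HL60 cells (1 × 10⁵ in 1 mL RPMI1640) were exposed to compounds for 5 days, in log dilutions from 1.0 × 10^-5 to 1.0 × 10^-12 M in duplicate. Differentiation was read as cell-surface CD11b expression by FACS. Values are averages of at least two experiments.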

Row | SMILES | ED30 [2] [nM] | EC30 [3] [nM] | EC30 [4] [nM] | IC50 [5] [nM] | EC30 [6] [nM] | IC50 [12] [nM] | IC50 [14] [nM] | further results
1 | CC1(C)CCC(C)(C)c2nc(C(=O)Nc3ccc(C(=O)O)cc3)cnc21 | 0.87 | 0.15 | 0.4 | 140 | 1.6 | – | – | IC50 [1]: 40 nM
2 | CC1(C)CCC(C)(C)c2cc(-c3ccc(-c4ccc(C(=O)O)cc4)[nH]3)ccc21 | 0.54 | – | – | 100 | – | – | – | EC30 [7]: 0.34 nM; EC30 [8]: 3.5 nM; EC30 [9]: 3.9 nM; IC50 [10]: 21 nM; IC50 [11]: 0.45 nM
3 | CC1(C)CCC(C)(C)c2cc(C(=O)Nc3ccc(C(=O)O)cc3)ccc21 | – | – | – | – | – | – | – | EC30 [8]: 33 nM; EC30 [9]: 12 nM
4 | CC1(C)CCC(C)(C)c2nc(-c3ccc(-c4ccc(C(=O)O)cc4)[nH]3)cnc21 | 0.11 | – | – | 230 | – | 2.2 | – | EC30 [8]: 20 nM; EC30 [9]: 2.5 nM; IC50 [10]: 310 nM; EC30 [13]: 0.32 nM
5 | CC1(C)CCC(C)(C)c2nc(-c3ccc(-c4ccc(C(=O)O)cc4)o3)cnc21 | 2.1 | 1.8 | 0.38 | 39 | 1.5 | 32 | 4.6 | –
6 | Cn1c(-c2ccc(C(=O)O)cc2)ccc1-c1cnc2c(n1)C(C)(C)CCC2(C)C | – | 38 | 14 | – | – | – | – | EC30 [15]: 120 nM; ED30 [16]: 240 nM
7 | CC1(C)CCC(C)(C)c2cc(NC(=O)c3ccc(C(=O)O)cc3)ccc21 | – | – | – | – | – | – | – | EC30 [8]: 150 nM; EC30 [9]: 48 nM

Further lines, with some results ahead:

Row | ED30 [2] [nM] | EC30 [3] [nM] | EC30 [4] [nM] | IC50 [5] [nM] | EC30 [6] [nM] | IC50 [12] [nM] | IC50 [14] [nM] | SMILES | further results
8 | 0.21 | 0.35 | 0.18 | 2.5 | 0.76 | 19 | 27 | CC1(C)CCC(C)(C)c2nc(-c3cc(-c4ccc(C(=O)O)cc4)co3)cnc21 | –
9 | 11 | 5.2 | 0.39 | 21 | 0.34 | 83 | 3.6 | CC1(C)CCC(C)(C)c2nc(-c3csc(-c4ccc(C(=O)O)cc4)n3)cnc21 | –
10 | – | 80 | 40 | – | – | – | – | CC1(C)CCC(C)(C)c2nc(-c3c[nH]c(-c4ccc(C(=O)O)cc4)n3)cnc21 | EC30 [15]: 39 nM; ED30 [16]: 20 nM
11 | 9.5 | 0.87 | 0.5 | 4.5 | 0.72 | 2.4 | 2 | CC1(C)CCC(C)(C)c2nc(-c3cc(-c4ccc(C(=O)O)cc4)cs3)cnc21 | –
12 | 40 | 15 | 0.73 | 36 | 2.1 | 130 | 17 | CC1(C)CCC(C)(C)c2nc(-c3ccc(-c4ccc(C(=O)O)cc4)s3)cnc21 | –
13 | 2.1 | 1.7 | 0.85 | 290 | 3.9 | – | – | CC1(C)CCC(C)(C)c2nc(-c3cc(-c4ccc(C(=O)O)cc4)[nH]n3)cnc21 | –
14 | 140 | 11 | 4.5 | – | 1.6 | – | 150 | CC1(C)CCC(C)(C)c2nc(-c3cc(-c4ccc(C(=O)O)cc4)c[nH]3)cnc21 | –
